Measurements: ChEMBL document CHEMBL1157704, “Potent activity against K562 cells by polyamide-seco-CBI conjugates targeting histone H4 genes” (Bioorg Med Chem, 2010)

Assays:
Format in all cases: functional
K562 [1] = experiment: Effect on LGALS3BP gene expression in human K562 cells assessed as change in mRNA transcript expression at 10 nM after 48 hrs by DNA microarray analysis relative to control
Outline: (§1)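 K562 CML cells (b3a2 Bcr-Abl) in standard ATCC-recommended culture, exposed once to 10 nM conjugate and harvested at 48 h. Untreated controls were also collected at 48 h. Transcripts were profiled on Human Gene 1.0 ST whole-genome oligonucleotide arrays, and each treated level was expressed relative to the untreated control, with a cutoff of at least twofold change.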

K562 [2] = experiment: Effect on ITGA2B gene expression in human K562 cells assessed as change in mRNA transcript expression at 10 nM after 48 hrs by DNA microarray analysis relative to control; outline: as §1
K562 [3] = experiment: Effect on NDUFS4 gene expression in human K562 cells assessed as change in mRNA transcript expression at 10 nM after 48 hrs by DNA microarray analysis relative to control; outline: as §1
K562 [4] = experiment: Effect on PYROXD1 gene expression in human K562 cells assessed as change in mRNA transcript expression at 10 nM after 48 hrs by DNA microarray analysis relative to control; outline: as §1
K562 [5] = experiment: Effect on HIST1H1D gene expression in human K562 cells assessed as change in mRNA transcript expression at 10 nM after 48 hrs by DNA microarray analysis relative to control
Outline: (§2)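 Transcripts were profiled on Affymetrix GeneChip Human Gene 1.0 ST arrays in K562 cells treated at 10 nM. Treated cells were collected at 6, 12, 24 and 48 h; untreated controls were collected at 48 h. Transcripts changed at least twofold versus control were scored.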

K562 [6] = experiment: Effect on NET1 gene expression in human K562 cells assessed as change in mRNA transcript expression at 10 nM after 48 hrs by DNA microarray analysis relative to control; outline: as §1
K562 [7] = experiment: Effect on PRG2 gene expression in human K562 cells assessed as change in mRNA transcript expression at 10 nM after 48 hrs by DNA microarray analysis relative to control; outline: as §1
K562 [8] = experiment: Effect on LOC10012 gene expression in human K562 cells assessed as change in mRNA transcript expression at 10 nM after 48 hrs by DNA microarray analysis relative to control; outline: as §1
K562 [9] = experiment: Effect on HIST1H3F gene expression in human K562 cells assessed as change in mRNA transcript expression at 10 nM after 48 hrs by DNA microarray analysis relative to control; outline: as §2
K562 [10] = experiment: Effect on HSPA1A gene expression in human K562 cells assessed as change in mRNA transcript expression at 10 nM after 48 hrs by DNA microarray analysis relative to control; outline: as §1
K562 [11] = experiment: Effect on THBS1 gene expression in human K562 cells assessed as change in mRNA transcript expression at 10 nM after 48 hrs by DNA microarray analysis relative to control
Outline: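 K562 CML cells (b3a2 Bcr-Abl) kept under standard culture conditions were exposed to 10 nM conjugate and harvested at 6, 12, 24 and 48 h. Untreated controls were harvested at 48 h. Whole-transcript oligonucleotide microarray profiling was done, and changes of at least twofold versus control were scored.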

K562 [12] = experiment: Effect on EXOC6B gene expression in human K562 cells assessed as change in mRNA transcript expression at 10 nM after 48 hrs by DNA microarray analysis relative to control; outline: as §2
K562 [13] = experiment: Effect on HIST1H3D gene expression in human K562 cells assessed as change in mRNA transcript expression at 10 nM after 48 hrs by DNA microarray analysis relative to control; outline: as §2
K562 [14] = experiment: Effect on HIST2H2A gene expression in human K562 cells assessed as change in mRNA transcript expression at 10 nM after 48 hrs by DNA microarray analysis relative to control; outline: as §1
K562 [15] = experiment: Effect on SLFN14 gene expression in human K562 cells assessed as change in mRNA transcript expression at 10 nM after 48 hrs by DNA microarray analysis relative to control; outline: as §1
K562 [16] = experiment: Effect on ATP1B2 gene expression in human K562 cells assessed as change in mRNA transcript expression at 10 nM after 48 hrs by DNA microarray analysis relative to control; outline: as §2
K562 [17] = experiment: Effect on HIST1H3B gene expression in human K562 cells assessed as change in mRNA transcript expression at 10 nM after 48 hrs by DNA microarray analysis relative to control; outline: as §2
K562 [18] = experiment: Effect on HIST1H3J gene expression in human K562 cells assessed as change in mRNA transcript expression at 10 nM after 48 hrs by DNA microarray analysis relative to control; outline: as §2
K562 [19] = experiment: Effect on ARRDC3 gene expression in human K562 cells assessed as change in mRNA transcript expression at 10 nM after 48 hrs by DNA microarray analysis relative to control; outline: as §2
K562 [20] = experiment: Effect on NTS gene expression in human K562 cells assessed as change in mRNA transcript expression at 10 nM after 48 hrs by DNA microarray analysis relative to control; outline: as §1
K562 [21] = experiment: Effect on CD52 gene expression in human K562 cells assessed as change in mRNA transcript expression at 10 nM after 48 hrs by DNA microarray analysis relative to control; outline: as §2
K562 [22] = experiment: Induction of apoptosis in human K562 cells assessed as early apoptotic cells at 250 nM after 48 hrs by annexin-V FITC and propidium iodide staining-based FACS analysis
Outline: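 Treated K562 cells […] stained with Annexin V-FITC/propidium iodide. Apoptosis was scored by two-dimensional flow cytometry at a core FACS facility.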

K562 [23] = experiment: Effect on DIAPH2 gene expression in human K562 cells assessed as change in mRNA transcript expression at 10 nM after 48 hrs by DNA microarray analysis relative to control; outline: as §2
K562 [24] = experiment: Effect on INPP5D gene expression in human K562 cells assessed as change in mRNA transcript expression at 10 nM after 48 hrs by DNA microarray analysis relative to control; outline: as §1
K562 [25] = experiment: Effect on SUPT3H gene expression in human K562 cells assessed as change in mRNA transcript expression at 10 nM after 48 hrs by DNA microarray analysis relative to control; outline: as §1
K562 [26] = experiment: Effect on HIST1H2AH gene expression in human K562 cells assessed as change in mRNA transcript expression at 10 nM after 48 hrs by DNA microarray analysis relative to control; outline: as §2
K562 [27] = experiment: Induction of apoptosis in human K562 cells assessed as viable cells at 125 nM after 48 hrs by annexin-V FITC and propidium iodide staining-based FACS analysis; conditions: K562, 48 h, read-out: Activity
Outline: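 K562 cells were exposed to conjugate in culture medium for 48 h, then stained with annexin V-FITC plus propidium iodide. Cell populations were quantified by flow cytometry.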

With `CC(=O)Nc1cn(C)c(C(=O)Nc2cn(C)c(C(=O)NCCC(=O)Nc3cn(C)c(C(=O)NCCCC(=O)Nc4cc(C(=O)Nc5cn(C)c(C(=O)Nc6ccc7[nH]c(C(=O)N8CC(CCl)c9c8cc(O)c8ccccc98)cc7c6)n5)n(C)c4)n3)n2)n1` (configuration not stated) the “fold change (FC)” value (K562 [1]) was “>=2”, the “fold change (FC)” value (K562 [2]) was “>=2” and the “fold change (FC)” value (K562 [3]) was “>=2”. For the same compound, the “fold change (FC)” value (K562 [4]) was “>=2”, the “fold change (FC)” value (K562 [5]) was “>=2” and the “fold change (FC)” value (K562 [6]) was “>=2”. The “fold change (FC)” value (K562 [7]) was “>=2”, the “fold change (FC)” value (K562 [8]) was “>=2” and the “fold change (FC)” value (K562 [9]) was “>=2”. For the same compound, the “fold change (FC)” value (K562 [10]) was “>=2”, the “fold change (FC)” value (K562 [11]) was “>=2” and the “fold change (FC)” value (K562 [12]) was “>=2”. For the same compound, the “fold change (FC)” value (K562 [13]) was “>=2”, the “fold change (FC)” value (K562 [14]) was “>=2” and the “fold change (FC)” value (K562 [15]) was “>=2”. For the same compound, the “fold change (FC)” value (K562 [16]) was “>=2”, the “fold change (FC)” value (K562 [17]) was “>=2” and the “fold change (FC)” value (K562 [18]) was “>=2”. For the same compound, the “fold change (FC)” value (K562 [19]) was “>=2”, the “fold change (FC)” value (K562 [20]) was “>=2” and the “fold change (FC)” value (K562 [21]) was “>=2”. The Activity (K562 [22]) was 17.1%, the “fold change (FC)” value (K562 [23]) was “>=2” and the “fold change (FC)” value (K562 [24]) was “>=2”. For the same compound, the “fold change (FC)” value (K562 [25]) was “>=2”, the “fold change (FC)” value (K562 [26]) was “>=2” and the viability at 0.125 µM (K562 [27]) was 80.3%.
